Measured values from ChEMBL document CHEMBL4138226, “Marine Natural Product Honaucin A Attenuates Inflammation by Activating the Nrf2-ARE Pathway” (J Nat Prod, 2018).
Structures can show the parent of a compound that is named as a salt. The source made the active and inactive calls.

What was measured:
[1] = target: T1, Kelch-like ECH-associated protein 1/Nuclear factor erythroid 2-related factor 2 (Mus musculus) (UniProt Q60795+Q9Z2X8); assay: Activation of Keap1/Nrf2 in mouse LPS-induced RAW264.7 cells assessed as change in Cd83 expression level at 4 to 12 uM pretreated for 1 hr followed by LPS addition measured after 30 to 180 mins; format: cell-based
Method in brief: (§1)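 RAW 264.7 macrophages (DMEM, 10% FBS) grown near confluent; compound (4 or 12 μM) or EtOH vehicle 1 h at 37 °C, then LPS (E. coli O26:B6, 0.5 μg/mL) for 30 or 180 min; triplicate wells. TRIzol total RNA, rRNA depletion, Illumina HiSeq2000 100 bp single-end reads; DESeq2 differential expression versus matched LPS-only control.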

[2] = tested on: Mus musculus; assay: Antiinflammatory activity in hypersensitivity CD1 mouse ear edema model assessed as PMA-induced ear edema at 0.1 umol/ear applied topically pretreated for 10 mins followed by PMA application measured after 6 hrs (reference value: 32.5 +/- 7.5%); format: functional
[3] = target: T1, Kelch-like ECH-associated protein 1/Nuclear factor erythroid 2-related factor 2 (Mus musculus); assay: Activation of Keap1/Nrf2 in mouse LPS-induced RAW264.7 cells assessed as increase in Gclm expression level at 4 to 12 uM pretreated for 1 hr followed by LPS addition measured after 30 to 180 mins; format: cell-based; method in brief: as §1
[4] = target: T1, Kelch-like ECH-associated protein 1/Nuclear factor erythroid 2-related factor 2 (Mus musculus); assay: Activation of Keap1/Nrf2 in mouse LPS-induced RAW264.7 cells assessed as change in IL-1beta expression level at 4 to 12 uM pretreated for 1 hr followed by LPS addition measured after 30 to 180 mins; format: cell-based; method in brief: as §1
[5] = target: T1, Kelch-like ECH-associated protein 1/Nuclear factor erythroid 2-related factor 2 (Mus musculus); assay: Activation of Keap1/Nrf2 in mouse LPS-induced RAW264.7 cells assessed as change in IFNb1 expression level at 4 to 12 uM pretreated for 1 hr followed by LPS addition measured after 30 to 180 mins; format: cell-based; method in brief: as §1
[6] = target: T1, Kelch-like ECH-associated protein 1/Nuclear factor erythroid 2-related factor 2 (Mus musculus); assay: Activation of Keap1/Nrf2 in mouse LPS-induced RAW264.7 cells assessed as increase in Akr1b8 expression level at 4 to 12 uM pretreated for 1 hr followed by LPS addition measured after 30 to 180 mins; format: cell-based; method in brief: as §1
[7] = target: T1, Kelch-like ECH-associated protein 1/Nuclear factor erythroid 2-related factor 2 (Mus musculus); assay: Activation of Keap1/Nrf2 in mouse LPS-induced RAW264.7 cells assessed as increase in Slc7a11 expression level at 4 to 12 uM pretreated for 1 hr followed by LPS addition measured after 30 to 180 mins; format: cell-based; method in brief: as §1
[8] = target: T1, Kelch-like ECH-associated protein 1/Nuclear factor erythroid 2-related factor 2 (Mus musculus); assay: Activation of Keap1/Nrf2 in mouse LPS-induced RAW264.7 cells assessed as increase in […] expression level at 4 to 12 uM pretreated for 1 hr followed by LPS addition measured after 30 to 180 mins; format: cell-based; method in brief: as §1
[9] = target: T1, Kelch-like ECH-associated protein 1/Nuclear factor erythroid 2-related factor 2 (Mus musculus); assay: Activation of Keap1/Nrf2 in mouse LPS-induced RAW264.7 cells assessed as change in TNF expression level at 4 to 12 uM pretreated for 1 hr followed by LPS addition measured after 30 to 180 mins; format: cell-based; method in brief: as §1
[10] = target: T1, Kelch-like ECH-associated protein 1/Nuclear factor erythroid 2-related factor 2 (Mus musculus); assay: Activation of Keap1/Nrf2 in mouse LPS-induced RAW264.7 cells assessed as change in Ccrl2 expression level at 4 to 12 uM pretreated for 1 hr followed by LPS addition measured after 30 to 180 mins; format: cell-based; method in brief: as §1
[11] = target: T1, Kelch-like ECH-associated protein 1/Nuclear factor erythroid 2-related factor 2 (Mus musculus); assay: Activation of Keap1/Nrf2 in mouse LPS-induced RAW264.7 cells assessed as increase in Hmox1 expression level at 12 uM pretreated for 1 hr followed by LPS addition measured after 30 to 180 mins; format: cell-based; method in brief: as §1
[12] = target: T1, Kelch-like ECH-associated protein 1/Nuclear factor erythroid 2-related factor 2 (Mus musculus); assay: Activation of Keap1/Nrf2 in mouse LPS-induced RAW264.7 cells assessed as change in Fos expression level at 4 to 12 uM pretreated for 1 hr followed by LPS addition measured after 30 to 180 mins; format: cell-based; method in brief: as §1
[13] = target: T1, Kelch-like ECH-associated protein 1/Nuclear factor erythroid 2-related factor 2 (Mus musculus); assay: Activation of Keap1/Nrf2 in mouse LPS-induced RAW264.7 cells assessed as change in Irf1 expression level at 4 to 12 uM pretreated for 1 hr followed by LPS addition measured after 30 to 180 mins; format: cell-based; method in brief: as §1
[14] = target: T1, Kelch-like ECH-associated protein 1/Nuclear factor erythroid 2-related factor 2 (Mus musculus); assay: Activation of Keap1/Nrf2 in mouse LPS-induced RAW264.7 cells assessed as change in IL-1alpha expression level at 4 to 12 uM pretreated for 1 hr followed by LPS addition measured after 30 to 180 mins; format: cell-based; method in brief: as §1
[15] = target: T1, Kelch-like ECH-associated protein 1/Nuclear factor erythroid 2-related factor 2 (Mus musculus); assay: Activation of Keap1/Nrf2 in mouse LPS-induced RAW264.7 cells assessed as downregulation of Rasgef1 expression level at 4 to 12 uM pretreated for 1 hr followed by LPS addition measured after 30 mins; format: cell-based; method in brief: as §1
[16] = target: T1, Kelch-like ECH-associated protein 1/Nuclear factor erythroid 2-related factor 2 (Mus musculus); assay: Activation of Keap1/Nrf2 in mouse LPS-induced RAW264.7 cells assessed as downregulation of Socs3 expression level at 4 to 12 uM pretreated for 1 hr followed by LPS addition measured after 30 mins; format: cell-based; method in brief: as §1
[17] = target: T1, Kelch-like ECH-associated protein 1/Nuclear factor erythroid 2-related factor 2 (Mus musculus); assay: Activation of Keap1/Nrf2 in mouse LPS-induced RAW264.7 cells assessed as change in Procr expression level at 4 to 12 uM pretreated for 1 hr followed by LPS addition measured after 30 to 180 mins; format: cell-based; method in brief: as §1
[18] = tested on: Mus musculus; assay: Antiinflammatory activity in hypersensitivity CD1 mouse ear edema model assessed as PMA-induced ear edema at 1 umol/ear applied topically pretreated for 10 mins followed by PMA application measured after 6 hrs (reference value: 32.5 +/- 7.5%); format: functional
[19] = target: T1, Kelch-like ECH-associated protein 1/Nuclear factor erythroid 2-related factor 2 (Mus musculus); assay: Activation of Keap1/Nrf2 in mouse LPS-induced RAW264.7 cells assessed as increase in Prdx1 expression level at 4 to 12 uM pretreated for 1 hr followed by LPS addition measured after 30 to 180 mins; format: cell-based; method in brief: as §1
[20] = tested on: Mus musculus; assay: Antiinflammatory activity in hypersensitivity CD1 mouse ear edema model assessed as PMA-induced ear edema at 0.3 umol/ear applied topically pretreated for 10 mins followed by PMA application measured after 6 hrs (reference value: 32.5 +/- 7.5%); format: functional
[21] = target: T1, Kelch-like ECH-associated protein 1/Nuclear factor erythroid 2-related factor 2 (Mus musculus); assay: Activation of Keap1/Nrf2 in mouse LPS-induced RAW264.7 cells assessed as increase in Sqstm1 expression level at 4 to 12 uM pretreated for 1 hr followed by LPS addition measured after 30 to 180 mins; format: cell-based; method in brief: as §1
[22] = target: T1, Kelch-like ECH-associated protein 1/Nuclear factor erythroid 2-related factor 2 (Mus musculus); assay: Activation of Keap1/Nrf2 in mouse LPS-induced RAW264.7 cells assessed as increase in Srxn1 expression level at 4 to 12 uM pretreated for 1 hr followed by LPS addition measured after 30 to 180 mins; format: cell-based; method in brief: as §1
[23] = target: T2, Keap1/Nrf2 (Homo sapiens) (UniProt Q16236+Q14145); assay: Activation of Keap1/Nrf2 in human MCF7 cells assessed as Nrf2 stabilization incubated overnight by luciferase reporter gene based luminescence assay; format: cell-based
Method in brief: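 NRF2 luciferase reporter MCF7 stable cells in DMEM/10% FBS with G418, seeded 5 × 10^4 cells/well, overnight adherence; DMSO-dissolved compound 1.98–15.0 μM, overnight 37 °C/5% CO2. Lysed in passive lysis buffer, firefly luciferase substrate injected, luminescence read. Activation (%) = (treated − untreated)/untreated × 100, DMSO value subtracted; tBHQ and DMF positive controls; three technical replicates per biological replicate.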

[24] = target: T1, Kelch-like ECH-associated protein 1/Nuclear factor erythroid 2-related factor 2 (Mus musculus); assay: Activation of Keap1/Nrf2 in mouse LPS-induced RAW264.7 cells assessed as change in Tnfaip3 expression level at 4 to 12 uM pretreated for 1 hr followed by LPS addition measured after 30 to 180 mins; format: cell-based; method in brief: as §1
[25] = target: T1, Kelch-like ECH-associated protein 1/Nuclear factor erythroid 2-related factor 2 (Mus musculus); assay: Activation of Keap1/Nrf2 in mouse LPS-induced RAW264.7 cells assessed as change in Nfkbiz expression level at 4 to 12 uM pretreated for 1 hr followed by LPS addition measured after 30 to 180 mins; format: cell-based; method in brief: as §1
[26] = target: T1, Kelch-like ECH-associated protein 1/Nuclear factor erythroid 2-related factor 2 (Mus musculus); assay: Activation of Keap1/Nrf2 in mouse LPS-induced RAW264.7 cells assessed as change in Nfkbia expression level at 4 to 12 uM pretreated for 1 hr followed by LPS addition measured after 30 to 180 mins; format: cell-based; method in brief: as §1
[27] = tested on: Mus musculus; assay: Antiinflammatory activity in hypersensitivity CD1 mouse ear edema model assessed as PMA-induced ear edema at 3 umol/ear applied topically pretreated for 10 mins followed by PMA application measured after 6 hrs (reference value: 32.5 +/- 7.5%); format: functional
[28] = target: T1, Kelch-like ECH-associated protein 1/Nuclear factor erythroid 2-related factor 2 (Mus musculus); assay: Activation of Keap1/Nrf2 in mouse LPS-induced RAW264.7 cells assessed as change in Fosl1 expression level at 4 to 12 uM pretreated for 1 hr followed by LPS addition measured after 30 to 180 mins; format: cell-based; method in brief: as §1
[29] = target: T1, Kelch-like ECH-associated protein 1/Nuclear factor erythroid 2-related factor 2 (Mus musculus); assay: Activation of Keap1/Nrf2 in mouse LPS-induced RAW264.7 cells assessed as change in Ccl22 expression level at 4 to 12 uM pretreated for 1 hr followed by LPS addition measured after 30 to 180 mins; format: cell-based; method in brief: as §1
[30] = tested on: MCF7; assay: Cytotoxicity against human MCF7 cells assessed as decrease in cell viability at 15 uM by MTT assay; format: cell-based; conditions: mcf7, 15 µM
Method in brief: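 Nrf2-reporter MCF7 cells seeded and dosed as in the reporter assay (1.98–15.0 μM in DMSO, overnight at 37 °C). Cells washed, then 1 mg/mL MTT in serum-free DMEM for 25 min at 37 °C. Formazan dissolved in DMSO, absorbance read at 570 and 630 nm, background subtracted. Viability given as % of untreated control, mean ± standard error.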

[31] = target: T1, Kelch-like ECH-associated protein 1/Nuclear factor erythroid 2-related factor 2 (Mus musculus); assay: Activation of Keap1/Nrf2 in mouse LPS-induced RAW264.7 cells assessed as change in […] expression level at 4 to 12 uM pretreated for 1 hr followed by LPS addition measured after 30 to 180 mins; format: cell-based; method in brief: as §1
[32] = target: T1, Kelch-like ECH-associated protein 1/Nuclear factor erythroid 2-related factor 2 (Mus musculus); assay: Activation of Keap1/Nrf2 in mouse LPS-induced RAW264.7 cells assessed as change in Cd300lb expression level at 4 to 12 uM pretreated for 1 hr followed by LPS addition measured after 30 to 180 mins; format: cell-based; method in brief: as §1
[33] = target: T2, Keap1/Nrf2 (Homo sapiens); assay: Activation of Keap1/Nrf2 in human MCF7 cells assessed as Nrf2 stabilization at 15 uM incubated overnight by luciferase reporter gene based luminescence assay; format: cell-based
Method in brief: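 MCF7 cells stably carrying an Nrf2-responsive firefly luciferase construct, grown with G418, seeded 5 × 10^4 cells/well and left overnight at 37 °C. Compound added in DMSO (tested range 1.98–15.0 μM), incubated overnight. Cells washed, lysed 15 min at room temperature, luminescence read after substrate injection. Activation = % RLU over untreated cells, DMSO value subtracted. Triplicate technical wells; positive controls tBHQ and DMF.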

Measured: Activity

T2 sequence (Q14145 whole entry, looked up): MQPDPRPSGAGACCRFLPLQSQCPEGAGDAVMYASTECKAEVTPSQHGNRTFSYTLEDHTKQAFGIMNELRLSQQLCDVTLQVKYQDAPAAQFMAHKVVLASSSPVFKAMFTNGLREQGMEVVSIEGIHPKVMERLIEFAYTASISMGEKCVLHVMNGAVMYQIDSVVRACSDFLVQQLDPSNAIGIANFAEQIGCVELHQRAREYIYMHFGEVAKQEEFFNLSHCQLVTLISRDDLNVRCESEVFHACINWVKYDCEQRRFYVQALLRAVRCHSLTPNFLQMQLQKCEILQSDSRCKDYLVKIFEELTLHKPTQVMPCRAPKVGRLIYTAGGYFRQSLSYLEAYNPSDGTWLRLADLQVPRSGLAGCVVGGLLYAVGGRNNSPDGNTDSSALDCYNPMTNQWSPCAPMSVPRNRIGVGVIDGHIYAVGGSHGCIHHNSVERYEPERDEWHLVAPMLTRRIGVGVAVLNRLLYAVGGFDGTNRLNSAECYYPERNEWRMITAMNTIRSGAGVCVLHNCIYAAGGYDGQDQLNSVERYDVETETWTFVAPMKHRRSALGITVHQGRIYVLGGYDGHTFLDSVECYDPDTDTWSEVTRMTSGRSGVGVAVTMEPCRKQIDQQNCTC
T2 sequence (Q16236 whole entry, looked up): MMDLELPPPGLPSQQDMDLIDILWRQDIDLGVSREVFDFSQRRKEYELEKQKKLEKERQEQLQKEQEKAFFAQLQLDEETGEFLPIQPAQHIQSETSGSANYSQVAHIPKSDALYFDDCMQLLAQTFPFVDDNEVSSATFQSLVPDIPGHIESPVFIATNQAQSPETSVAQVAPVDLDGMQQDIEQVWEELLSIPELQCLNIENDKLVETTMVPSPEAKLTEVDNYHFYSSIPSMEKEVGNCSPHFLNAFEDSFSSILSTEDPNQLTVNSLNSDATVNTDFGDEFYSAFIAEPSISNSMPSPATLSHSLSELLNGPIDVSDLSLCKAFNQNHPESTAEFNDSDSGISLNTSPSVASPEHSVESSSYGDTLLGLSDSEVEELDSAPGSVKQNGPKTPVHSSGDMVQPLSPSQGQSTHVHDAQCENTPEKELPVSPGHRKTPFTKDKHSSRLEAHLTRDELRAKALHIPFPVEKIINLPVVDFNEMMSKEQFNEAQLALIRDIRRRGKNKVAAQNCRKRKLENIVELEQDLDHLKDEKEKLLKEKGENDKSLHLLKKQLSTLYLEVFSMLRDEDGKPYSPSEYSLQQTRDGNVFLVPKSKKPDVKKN
T1 sequence (Q60795 whole entry, looked up): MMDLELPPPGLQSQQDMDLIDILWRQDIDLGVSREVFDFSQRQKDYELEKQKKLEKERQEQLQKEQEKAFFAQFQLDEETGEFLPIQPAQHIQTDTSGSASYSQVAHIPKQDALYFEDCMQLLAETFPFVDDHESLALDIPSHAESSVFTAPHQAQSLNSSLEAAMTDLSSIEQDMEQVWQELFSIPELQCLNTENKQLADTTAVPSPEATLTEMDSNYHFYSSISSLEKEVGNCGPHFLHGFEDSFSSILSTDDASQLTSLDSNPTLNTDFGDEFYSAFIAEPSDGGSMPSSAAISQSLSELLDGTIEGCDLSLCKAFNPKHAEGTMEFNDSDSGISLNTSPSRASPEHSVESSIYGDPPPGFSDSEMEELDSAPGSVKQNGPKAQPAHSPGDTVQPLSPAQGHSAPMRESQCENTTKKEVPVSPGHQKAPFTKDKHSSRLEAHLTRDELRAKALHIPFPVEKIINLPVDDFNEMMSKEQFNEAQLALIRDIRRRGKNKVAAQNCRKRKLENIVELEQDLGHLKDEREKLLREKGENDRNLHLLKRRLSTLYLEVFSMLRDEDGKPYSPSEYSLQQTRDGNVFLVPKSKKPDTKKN
T1 sequence (Q9Z2X8 whole entry, looked up): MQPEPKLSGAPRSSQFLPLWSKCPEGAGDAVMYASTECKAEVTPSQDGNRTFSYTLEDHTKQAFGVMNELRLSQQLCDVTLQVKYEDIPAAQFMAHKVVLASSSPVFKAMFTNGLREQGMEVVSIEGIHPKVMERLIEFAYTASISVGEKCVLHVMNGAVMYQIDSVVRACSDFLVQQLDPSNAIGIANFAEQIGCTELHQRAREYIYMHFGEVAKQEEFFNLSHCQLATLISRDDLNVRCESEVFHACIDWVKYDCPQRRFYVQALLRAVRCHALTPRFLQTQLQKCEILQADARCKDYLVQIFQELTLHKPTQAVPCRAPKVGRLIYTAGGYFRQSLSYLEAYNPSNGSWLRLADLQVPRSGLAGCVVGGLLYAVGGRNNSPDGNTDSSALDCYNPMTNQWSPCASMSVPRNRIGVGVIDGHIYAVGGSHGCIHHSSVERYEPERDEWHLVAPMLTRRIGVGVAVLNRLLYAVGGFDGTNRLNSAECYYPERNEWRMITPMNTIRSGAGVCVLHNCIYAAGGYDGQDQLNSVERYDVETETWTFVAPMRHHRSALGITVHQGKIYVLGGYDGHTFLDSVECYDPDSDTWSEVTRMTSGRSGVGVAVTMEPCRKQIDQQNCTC

O=C(/C=C/CCl)O[C@@H]1COC(=O)C1
active: [1] | [3] | [4] | [5] | [6] | [7] | [8] | [9] | [10] | [11] | [12] | [13] | [14] | [15] | [16] | [17] | [19] | [21] | [22] | [23] Dose-dependent effect | [24] | [25] | [26] | [28] | [29] | [31] | [32]
51.4%: [27]
17.1%: [2]
Toxic: [30]
10%: [20]
27.6%: [18]

COC(=O)/C=C/C(=O)OC [DIMETHYL FUMARATE]
active: [33]
Toxic: [30]

CC(C)(C)c1cc(O)ccc1O [E319]
active: [33]
Toxic: [30]
